Activity calls are given as the source filed them. No cut-off for these calls is given here.
Key:
Rhizopus homothallicus [1] = experiment: Antimicrobial activity against Rhizopus homothallicus isolate 6360 after 24 hrs in RMPI 1640 medium by broth microdilution method; format: functional
Procedure, shortened: (§1)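 Colistin was serially diluted from 64 to 0.06 μg/ml in RPMI 1640 with glucamine and without bicarbonate. Fresh spores from 48–72 h YAG plates were added at 0.5 × 10^4 to 4 × 10^4 cells/ml. Plates were incubated 24 h at 37°C. MIC was read visually as the lowest concentration giving 100% growth inhibition.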

Rhizopus arrhizus [2] = experiment: Antimicrobial activity against Rhizopus oryzae isolate 5799 after 24 hrs in yeast nitrogen base complete medium by broth microdilution method; format: functional, organism-based
Procedure, shortened: (§2)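 Microdilution was done in yeast nitrogen base complete medium, with colistin serially diluted 128 to 0.12 μg/ml. Spores were harvested from YAG plates (48–72 h, 37°C), washed, filtered and counted, then added at 0.5 × 10^4 to 4 × 10^4 cells/ml. After 24 h at 37°C, MIC was taken visually as the lowest concentration with complete growth inhibition.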

Rhizopus arrhizus [3] = experiment: Antimicrobial activity against Rhizopus oryzae assessed as plasma membrane disruption-related ATP release at 8 ug/ml after 5 mins by Cell Titer-Glo luminescent assay; format: functional, organism-based
Procedure, shortened: (§3)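 Spores at 10^7 cells/ml in RPMI 1640 were germinated about 6 h at 37°C. Germlings were resuspended in RPMI with colistin at 8 or 32 μg/ml, or drug-free, and shaken at 37°C. Supernatants taken at 5, 30, 60 and 90 min were assayed for released ATP by CellTiter-Glo luminescence.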

Rhizopus arrhizus [4] = experiment: Antimicrobial activity against Rhizopus oryzae assessed as reduction in hyphal viability at 8 ug/ml up to 6 hrs by XTT assay; format: functional, organism-based
Procedure, shortened: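 R. oryzae mycelia were shaken at 37°C in RPMI 1640 with colistin, amphotericin B or both; drug-free RPMI served as control. At 0, 2, 6 and 24 h, pellets received XTT (1 mg) plus menadione (0.17 mg) in 1 ml PBS for 1 h at 37°C, then OD405 was read. Viability is drug OD405 divided by control OD405; at least three experiments.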

Rhizopus arrhizus [5] = experiment: Antimicrobial activity against Rhizopus oryzae isolate 5496 after 24 hrs in RMPI 1640 medium by broth microdilution method; format: functional, organism-based; procedure, shortened: as §1
Rhizopus arrhizus [6] = experiment: Antimicrobial activity against Rhizopus oryzae isolate 6093 after 24 hrs in RMPI 1640 medium by broth microdilution method; format: functional, organism-based
Procedure, shortened: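 Broth microdilution in RPMI 1640 with […], without bicarbonate. Colistin was serially diluted 64 to 0.06 μg/ml. Spores came from YAG plates grown 48–72 h at 37°C, were filtered and counted, and were inoculated at 0.5 × 10^4 to 4 × 10^4 cells/ml. Plates were incubated 24 h at 37°C. MIC was read visually as the lowest concentration giving 100% growth inhibition.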

[7] = tested on: Cunninghamella bertholletiae; experiment: Antimicrobial activity against Cunninghamella bertholletiae isolate 5633 after 24 hrs in yeast nitrogen base complete medium by broth microdilution method; format: functional, organism-based
Procedure, shortened: (§4)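 Broth microdilution in YNB complete medium with colistin at 128 to 0.12 μg/ml. Freshly collected spores were inoculated at 0.5 × 10^4 to 4 × 10^4 cells/ml and incubated 24 h at 37°C. MIC was read visually as the lowest concentration with complete (100%) growth inhibition.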

Rhizopus arrhizus [8] = experiment: Antimicrobial activity against Rhizopus oryzae assessed as cytoplasmic vacuolar swelling and bleb formation at 32 ug/ml by transmission electron microscopy; format: functional, organism-based
Rhizopus microsporus = experiment: Antimicrobial activity against Rhizopus microsporus isolate 6164 after 24 hrs in yeast nitrogen base complete medium by broth microdilution method; format: functional; procedure, shortened: as §4
Rhizopus homothallicus [9] = experiment: Antimicrobial activity against Rhizopus homothallicus isolate 5790 after 24 hrs in yeast nitrogen base complete medium by broth microdilution method; format: functional; procedure, shortened: as §4
Rhizopus [10] = experiment: Antimicrobial activity against […] isolate 6254 after 24 hrs in RMPI 1640 medium by broth microdilution method; format: functional, organism-based; procedure, shortened: as §1
Mucor circinelloides [11] = experiment: Antimicrobial activity against Mucor circinelloides isolate 4818 after 24 hrs in yeast nitrogen base complete medium by broth microdilution method; format: functional, organism-based; procedure, shortened: as §4
Mucor circinelloides [12] = experiment: Antimicrobial activity against Mucor circinelloides isolate 4818 after 24 hrs in RMPI 1640 medium by broth microdilution method; format: functional, organism-based; procedure, shortened: as §1
Rhizopus arrhizus [13] = experiment: Antimicrobial activity against Rhizopus oryzae isolate 4549 after 24 hrs in RMPI 1640 medium by broth microdilution method; format: functional, organism-based; procedure, shortened: as §1
Mucor circinelloides [14] = experiment: Ratio of MFC to MIC for Mucor circinelloides isolate 4480 after 24 hrs in RMPI 1640 medium by broth microdilution method; format: functional, organism-based
Procedure, shortened: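 RPMI 1640 microdilution with colistin at 64 to 0.06 μg/ml and spores at 0.5 × 10^4 to 4 × 10^4 cells/ml, incubated 24 h at 37°C. MIC was read visually as 100% inhibition. For MFC, 20 μl from clear wells and from the last growth well were subcultured onto YAG. MFC was the lowest concentration giving fewer than three colonies at 24 h (≥99.9% killing). The line reports the MFC/MIC ratio.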

Rhizopus [15] = experiment: Antimicrobial activity against Rhizopus sp. isolate 4523 after 24 hrs in yeast nitrogen base complete medium by broth microdilution method; format: functional, organism-based; procedure, shortened: as §2
[16] = tested on: Cunninghamella bertholletiae; experiment: Antimicrobial activity against Cunninghamella bertholletiae isolate 6694 after 24 hrs in yeast nitrogen base complete medium by broth microdilution method; format: functional, organism-based; procedure, shortened: as §4
Rhizopus arrhizus [17] = experiment: Antimicrobial activity against Rhizopus oryzae at 32 ug/disk after 24 hrs by disk diffusion method; format: functional, organism-based
Procedure, shortened: (§5)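 Paper disks loaded with 8, 16 or 32 μg colistin were placed on agar plates inoculated with 200 μl of a 10^6 cells/ml R. oryzae spore suspension. After 24 h at 37°C, the diameter of the inhibition zone was measured.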

Mucor circinelloides [18] = experiment: Antimicrobial activity against Mucor circinelloides isolate 4030 after 24 hrs in yeast nitrogen base complete medium by broth microdilution method; format: functional, organism-based; procedure, shortened: as §4
Rhizopus homothallicus [19] = experiment: Antimicrobial activity against Rhizopus homothallicus isolate 5790 after 24 hrs in RMPI 1640 medium by broth microdilution method; format: functional; procedure, shortened: as §1
Rhizopus arrhizus [20] = experiment: Antimicrobial activity against Rhizopus oryzae isolate 3140 after 24 hrs in yeast nitrogen base complete medium by broth microdilution method; format: functional, organism-based; procedure, shortened: as §4
Rhizopus homothallicus [21] = experiment: Antimicrobial activity against Rhizopus homothallicus isolate 6360 after 24 hrs in yeast nitrogen base complete medium by broth microdilution method; format: functional; procedure, shortened: as §4
Rhizopus arrhizus [22] = experiment: Antimicrobial activity against Rhizopus oryzae assessed as plasma membrane disruption-related ATP release at 8 ug/ml after 30 mins by Cell Titer-Glo luminescent assay; format: functional, organism-based; procedure, shortened: as §3
Rhizopus arrhizus [23] = experiment: Antimicrobial activity against Rhizopus oryzae at 8 ug/disk after 24 hrs by disk diffusion method; format: functional, organism-based; procedure, shortened: as §5
Rhizopus arrhizus [24] = experiment: Antimicrobial activity against Rhizopus oryzae isolate 5879 after 24 hrs in yeast nitrogen base complete medium by broth microdilution method; format: functional, organism-based; procedure, shortened: as §2
Rhizopus arrhizus [25] = experiment: Antimicrobial activity against Rhizopus oryzae isolate 4153 after 24 hrs in yeast nitrogen base complete medium by broth microdilution method; format: functional, organism-based; procedure, shortened: as §4

Sequence: COLISTIN
- MFC (Rhizopus homothallicus [1]): 64 µg/mL
- MIC (Rhizopus homothallicus [1]): 32 µg/mL
- MFC (Rhizopus arrhizus [2]): > 128 µg/mL
- MIC (Rhizopus arrhizus [2]): 128 µg/mL
- Activity (Rhizopus arrhizus [3]): Active
- inhibition (Rhizopus arrhizus [4]): 45%
- MFC (Rhizopus arrhizus [5]): 32 µg/mL
- MIC (Rhizopus arrhizus [5]): 16 µg/mL
- MFC (Rhizopus arrhizus [6]): 32 µg/mL
- MIC (Rhizopus arrhizus [6]): 16 µg/mL
- MFC [7]: > 128 µg/mL
- MIC [7]: 128 µg/mL
- Activity (Rhizopus arrhizus [8]): Active
- MFC (Rhizopus microsporus): > 128 µg/mL
- MIC (Rhizopus microsporus): 128 µg/mL
- MFC (Rhizopus homothallicus [9]): > 128 µg/mL
- MIC (Rhizopus homothallicus [9]): 128 µg/mL
- MFC (Rhizopus [10]): 32 µg/mL
- MIC (Rhizopus [10]): 16 µg/mL
- MFC (Mucor circinelloides [11]): > 128 µg/mL
- MIC (Mucor circinelloides [11]): 128 µg/mL
- MFC (Mucor circinelloides [12]): 32 µg/mL
- MIC (Mucor circinelloides [12]): 32 µg/mL
- MFC (Rhizopus arrhizus [13]): 64 µg/mL
- MIC (Rhizopus arrhizus [13]): 32 µg/mL
- Ratio (Mucor circinelloides [14]): 2
- MFC (Rhizopus [15]): > 128 µg/mL
- MIC (Rhizopus [15]): 128 µg/mL
- MFC [16]: > 128 µg/mL
- MIC [16]: 128 µg/mL
- inhibition zone (IZ) (Rhizopus arrhizus [17]): 21 mm
- MFC (Mucor circinelloides [18]): > 128 µg/mL
- MIC (Mucor circinelloides [18]): 128 µg/mL
- MFC (Rhizopus homothallicus [19]): 64 µg/mL
- MIC (Rhizopus homothallicus [19]): 16 µg/mL
- MFC (Rhizopus arrhizus [20]): > 128 µg/mL
- MIC (Rhizopus arrhizus [20]): 128 µg/mL
- MFC (Rhizopus homothallicus [21]): > 128 µg/mL
- MIC (Rhizopus homothallicus [21]): 128 µg/mL
- Activity (Rhizopus arrhizus [22]): Active
- inhibition zone (IZ) (Rhizopus arrhizus [23]): 18 mm
- MFC (Rhizopus arrhizus [24]): > 128 µg/mL
- MIC (Rhizopus arrhizus [24]): 128 µg/mL
- MFC (Rhizopus arrhizus [25]): > 128 µg/mL
- MIC (Rhizopus arrhizus [25]): 128 µg/mL

Reference: ChEMBL document CHEMBL1212759, “Antifungal activity of colistin against mucorales species in vitro and in a murine model of Rhizopus oryzae pulmonary infection” (Antimicrob Agents Chemother, 2010)
